≈ marks a conversion by molar mass, not a printed value.
Tests used:
[1] = system: Mycobacterium tuberculosis; assay: Antibacterial activity against Mycobacterium tuberculosis rv0443 knockout strain incubated for 10 days by resazurin dye based microtiter plate assay; type: functional; settings: rv0443, 240 h, time 10 day
In short: (§1)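 MIC in 7H9-ADC-Tween 80 medium. Strains (CDC1551 WT, rv0443 KO) grown to mid-log (OD600 ~0.8), diluted to OD600 0.01, exposed to serial antibiotic dilutions for 10 days at 37 °C; MIC read by resazurin blue test.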

[2] = system: Mycobacterium tuberculosis; assay: Antibacterial activity against wild type Mycobacterium tuberculosis CDC1551 incubated for 10 days by resazurin dye based microtiter plate assay; type: functional; settings: CDC1551, 240 h, time 10 day; in short: as §1

CO[C@H]1/C=C/O[C@@]2(C)Oc3c(C)c(O)c4c(O)c(c(/C=N/N5CCN(C)CC5)c(O)c4c3C2=O)NC(=O)/C(C)=C\C=C\[C@H](C)[C@H](O)[C@@H](C)[C@@H](O)[C@@H](C)[C@H](OC(C)=O)[C@@H]1C [RIFAMPIN] was tested, and the MIC [1] was 2.5 ng/mL (≈ 3.04 nM) and the MIC [2] was 2.5 ng/mL (≈ 3.04 nM).

Reference: ChEMBL document CHEMBL5252635, “The Mycobacterium tuberculosis mycothiol S-transferase is divalent metal-dependent for mycothiol binding and transfer” (2023)
